Results as given in ChEMBL document CHEMBL1165906, “Cytotoxic N-(fluorenyl-9-methoxycarbonyl) (Fmoc)-dipeptides: structure-activity relationships and synergistic studies” (Eur J Med Chem, 2010).
The source made the active and inactive calls. The calls are words filed in the database; no cut-off is given here.

Legend:
[1] = Cytotoxicity against human Hep3B cells after 72 hrs by MTT assay; format: functional, cell-based, Hep 3B2
Outline: (§1)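 Freshly trypsinized cells were seeded at 5000–10,000 per well in 96-well plates. Attached cells were given MTT (0.5 mg/ml, 1 h), solubilized in DMSO and read at 550 nm. IC₅₀ came from survival curves as mean ± S.E.M., n = 2.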

MCF7 = assay: Cytotoxicity against human MCF7 cells after 72 hrs by MTT assay; format: functional, cell-based; settings: MCF7, 72 h
Outline: (§2)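 Freshly trypsinized cells were seeded at 5000–10,000 per well in 96-well plates. […] Attached cells were given MTT (0.5 mg/ml, 1 h), solubilized in DMSO and read at 550 nm. IC₅₀ came from survival curves as mean ± S.E.M., n = 2.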

A549 = assay: Cytotoxicity against human A549 cells after 72 hrs by MTT assay; format: functional, cell-based; settings: A549, 72 h; outline: as §2
Ca9-22 = assay: Cytotoxicity against human Ca9-22 cells after 72 hrs by MTT assay; format: functional, cell-based; settings: Ca9-22, 72 h; outline: as §2
MDA-MB-231 = assay: Cytotoxicity against human MDA-MB-231 cells after 72 hrs by MTT assay; format: functional, cell-based; settings: MDA-MB-231, 72 h; outline: as §2
HepG2 = assay: Cytotoxicity against human HepG2 cells after 72 hrs by MTT assay; format: functional, cell-based; settings: HepG2, 72 h; outline: as §1
Hepatitis C virus [2] = assay: Antiviral activity against HCV infected in human Huh7 cells assessed as inhibition of viral replication at 10 uM after 4 days; format: functional, Hepacivirus hominis; settings: Huh-7, 96 h
Outline: (§3)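 Ava5 cells, Huh-7 hepatoma cells carrying a subgenomic HCV replicon, seeded at 5 ×10⁴ per well in 24-well plates and treated for 4 days. Cell extracts were normalized by protein assay and 5 µg was run on 8% SDS-PAGE and transferred to PVDF. Blots were blocked in 5% skim milk and probed for NS3 with GAPDH as loading control. Signals came from HRP secondaries and ECL and were quantified by densitometry.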

Hepatitis C virus [3] = assay: Antiviral activity against HCV infected in human Huh7 cells assessed as inhibition of viral replication at 5 uM after 4 days; format: functional, organism-based; settings: Hepacivirus hominis, Huh-7; outline: as §3

CC(=O)OC[C@H](Cc1ccccc1)NC(=O)[C@@H](NC(=O)OCC1c2ccccc2-c2ccccc21)C(C)C
IC50 [1]: > 55 µM
IC50 (MCF7): > 55 µM
IC50 (A549): > 55 µM
IC50 (Ca9-22): > 55 µM
IC50 (MDA-MB-231): > 55 µM

O=C(N[C@@H](Cc1ccc2ccccc2c1)C(=O)N[C@H](COC(=O)c1ccccc1)Cc1ccccc1)OCC1c2ccccc2-c2ccccc21
IC50 (HepG2): > 55 µM
IC50 [1]: > 55 µM
IC50 (MCF7): > 55 µM
IC50 (A549): > 55 µM
IC50 (Ca9-22): > 55 µM
IC50 (MDA-MB-231): > 55 µM

O=C(N[C@@H](Cc1ccccc1)C(=O)N[C@H](COC(=O)c1ccccc1)Cc1ccccc1)OCC1c2ccccc2-c2ccccc21
IC50 (HepG2): > 55 µM
IC50 [1]: > 55 µM
IC50 (MCF7): > 55 µM
IC50 (Ca9-22): > 55 µM
IC50 (MDA-MB-231): > 55 µM

O=C(N[C@@H](Cc1ccccc1)C(=O)N[C@@H](CO)Cc1ccccc1)OCC1c2ccccc2-c2ccccc21
IC50 (HepG2): > 55 µM
IC50 [1]: > 55 µM
IC50 (MCF7): > 55 µM
IC50 (A549): > 55 µM
IC50 (Ca9-22): > 55 µM
IC50 (MDA-MB-231): > 55 µM

CC(C)[C@H](NC(=O)OCC1c2ccccc2-c2ccccc21)C(=O)N[C@H](COC(=O)c1ccccc1)Cc1ccccc1
IC50 (HepG2): > 55 µM
IC50 [1]: > 55 µM
IC50 (MCF7): > 55 µM
IC50 (A549): > 55 µM
IC50 (MDA-MB-231): > 55 µM

CC(=O)OC[C@@H](Cc1ccccc1)NC(=O)[C@H](Cc1ccc2ccccc2c1)NC(=O)OCC1c2ccccc2-c2ccccc21
IC50 (MDA-MB-231): > 55 µM

O=C(N[C@@H](Cc1c[nH]c2ccccc12)C(=O)N[C@@H](COC(=O)c1ccccc1)Cc1ccccc1)OCC1c2ccccc2-c2ccccc21
inhibition at 10 µM (Hepatitis C virus [2]): 72%
inhibition (Hepatitis C virus [3]): inactive

O=C(N[C@@H](Cc1c[nH]c2ccccc12)C(=O)N[C@H](CO)Cc1ccccc1)OCC1c2ccccc2-c2ccccc21
IC50 [1]: > 55 µM
IC50 (MCF7): > 55 µM
IC50 (Ca9-22): > 55 µM
IC50 (MDA-MB-231): > 55 µM

CC(=O)OC[C@H](Cc1ccccc1)NC(=O)[C@H](Cc1c[nH]c2ccccc12)NC(=O)OCC1c2ccccc2-c2ccccc21
IC50 [1]: > 55 µM
IC50 (MCF7): > 55 µM

O=C(N[C@@H](Cc1ccc2ccccc2c1)C(=O)N[C@@H](COC(=O)c1ccccc1)Cc1ccccc1)OCC1c2ccccc2-c2ccccc21
IC50 (MDA-MB-231): > 55 µM

CC(C)[C@H](NC(=O)OCC1c2ccccc2-c2ccccc21)C(=O)N[C@@H](COC(=O)c1ccccc1)Cc1ccccc1
IC50 (HepG2): > 55 µM
IC50 (MCF7): > 55 µM
IC50 (A549): > 55 µM
IC50 (MDA-MB-231): > 55 µM

O=C(N[C@@H](Cc1ccccc1)C(=O)N[C@@H](COC(=O)c1ccccc1)Cc1ccccc1)OCC1c2ccccc2-c2ccccc21
IC50 [1]: > 55 µM
IC50 (MCF7): > 55 µM
IC50 (Ca9-22): > 55 µM
IC50 (MDA-MB-231): > 55 µM

CC(=O)OC[C@@H](Cc1ccccc1)NC(=O)[C@H](Cc1ccccc1)NC(=O)OCC1c2ccccc2-c2ccccc21
IC50 (MCF7): > 55 µM

CC(C)[C@H](NC(=O)OCC1c2ccccc2-c2ccccc21)C(=O)N[C@H](CO)Cc1ccccc1
IC50 [1]: > 55 µM
IC50 (MCF7): > 55 µM
IC50 (A549): > 55 µM
IC50 (MDA-MB-231): > 55 µM

CC(=O)OC[C@@H](Cc1ccccc1)NC(=O)[C@H](Cc1ccc(O)cc1)NC(=O)OCC1c2ccccc2-c2ccccc21
IC50 (MCF7): > 55 µM
IC50 (A549): > 55 µM
IC50 (MDA-MB-231): > 55 µM

COc1cccc2c1C(=O)c1c(O)c3c(c(O)c1C2=O)C[C@@](O)(C(=O)CO)C[C@@H]3O[C@H]1C[C@H](N)[C@H](O)[C@H](C)O1 [DOXORUBICIN]
IC50 (A549): 0.4 µM
IC50 (Ca9-22): 1.3 µM
IC50 (MDA-MB-231): 0.1 µM

O=C(N[C@@H](Cc1ccc2ccccc2c1)C(=O)N[C@H](CO)Cc1ccccc1)OCC1c2ccccc2-c2ccccc21
IC50 [1]: > 55 µM
IC50 (MCF7): > 55 µM
IC50 (MDA-MB-231): > 55 µM

O=C(N[C@@H](Cc1ccc2ccccc2c1)C(=O)N[C@@H](CO)Cc1ccccc1)OCC1c2ccccc2-c2ccccc21
IC50 (MCF7): > 55 µM
IC50 (A549): > 55 µM
IC50 (MDA-MB-231): > 55 µM

O=C(N[C@@H](Cc1ccc(O)cc1)C(=O)N[C@@H](COC(=O)c1ccccc1)Cc1ccccc1)OCC1c2ccccc2-c2ccccc21
IC50 (HepG2): > 55 µM
IC50 [1]: > 55 µM
IC50 (MCF7): > 55 µM
IC50 (MDA-MB-231): > 55 µM
inhibition at 10 µM (Hepatitis C virus [2]): 87%
inhibition (Hepatitis C virus [3]): inactive

CC(C)[C@H](NC(=O)OCC1c2ccccc2-c2ccccc21)C(=O)N[C@@H](CO)Cc1ccccc1
IC50 (MCF7): > 55 µM
IC50 (A549): > 55 µM
IC50 (MDA-MB-231): > 55 µM

CC(=O)OC[C@H](Cc1ccccc1)NC(=O)[C@H](Cc1ccc2ccccc2c1)NC(=O)OCC1c2ccccc2-c2ccccc21
IC50 [1]: > 55 µM

O=C(N[C@@H](Cc1ccc(O)cc1)C(=O)N[C@H](CO)Cc1ccccc1)OCC1c2ccccc2-c2ccccc21
IC50 (MCF7): > 55 µM
IC50 (A549): > 55 µM
IC50 (MDA-MB-231): > 55 µM

CC(=O)OC[C@H](Cc1ccccc1)NC(=O)[C@H](Cc1ccc(O)cc1)NC(=O)OCC1c2ccccc2-c2ccccc21
IC50 [1]: > 55 µM
IC50 (MCF7): > 55 µM
IC50 (A549): > 55 µM
IC50 (Ca9-22): > 55 µM
IC50 (MDA-MB-231): > 55 µM

O=C(N[C@@H](Cc1ccc(O)cc1)C(=O)N[C@H](COC(=O)c1ccccc1)Cc1ccccc1)OCC1c2ccccc2-c2ccccc21
IC50 (HepG2): > 55 µM

O=C(N[C@@H](Cc1ccccc1)C(=O)N[C@H](CO)Cc1ccccc1)OCC1c2ccccc2-c2ccccc21
IC50 (HepG2): > 55 µM
IC50 [1]: > 55 µM
IC50 (MCF7): > 55 µM
IC50 (A549): > 55 µM
IC50 (Ca9-22): > 55 µM
IC50 (MDA-MB-231): > 55 µM

CC(=O)OC[C@H](Cc1ccccc1)NC(=O)[C@H](Cc1ccccc1)NC(=O)OCC1c2ccccc2-c2ccccc21
IC50 (HepG2): > 55 µM
IC50 [1]: > 55 µM
IC50 (MCF7): > 55 µM
IC50 (Ca9-22): > 55 µM
IC50 (MDA-MB-231): > 55 µM
